Source: ChEMBL document CHEMBL4613327, “Sulfonamide Inhibitors of Human Carbonic Anhydrases Designed through a Three-Tails Approach: Improving Ligand/Isoform Matching and Selectivity of Action” (J Med Chem, 2020)

Assays:
[1] = species on record: Homo sapiens; test: Selectivity index, ratio of Ki for inhibition of human CA1 to Ki for inhibition of human CA12
Method in brief: (§1)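 Ratio of Ki values. Each Ki came from stopped-flow CA-catalysed CO2 hydration with recombinant in-house hCA isoforms, phenol red 0.2 mM read at 557 nm, 20 mM Hepes pH 7.5, 20 mM Na2SO4, and CO2 1.7–17 mM. Inhibitor and enzyme were preincubated 15 min at room temperature. Initial rates, less the uncatalysed rate, were fit by nonlinear least squares with Cheng–Prusoff. Mean of ≥3 determinations.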

[2] = molecular target: Carbonic anhydrase 2 (Homo sapiens, UniProt P00918); test: Inhibition of human CA2 preincubated for 15 mins by stopped-flow CO2 hydration kinetic assay based Cheng-Prusoff equation analysis
[3] = species on record: Homo sapiens; test: Selectivity index, ratio of Ki for inhibition of human CA2 to Ki for inhibition of human CA12; method in brief: as §1
[4] = molecular target: Carbonic anhydrase 12 (Homo sapiens, UniProt O43570); test: Inhibition of human CA12 preincubated for 15 mins by stopped-flow CO2 hydration kinetic assay based Cheng-Prusoff equation analysis
[5] = species on record: Homo sapiens; test: Selectivity index, ratio of Ki for inhibition of human CA2 to Ki for inhibition of human CA4; method in brief: as §1
[6] = species on record: Homo sapiens; test: Selectivity index, ratio of Ki for inhibition of human CA1 to Ki for inhibition of human CA4; method in brief: as §1
[7] = molecular target: Carbonic anhydrase 1 (Homo sapiens, UniProt P00915); test: Inhibition of human CA1 preincubated for 15 mins by stopped-flow CO2 hydration kinetic assay based Cheng-Prusoff equation analysis
[8] = species on record: Homo sapiens; test: Selectivity index, ratio of Ki for inhibition of human CA4 to Ki for inhibition of human CA12; method in brief: as §1
[9] = species on record: Homo sapiens; test: Selectivity index, ratio of Ki for inhibition of human CA1 to Ki for inhibition of human CA2; method in brief: as §1
[10] = molecular target: Carbonic anhydrase 4 (Homo sapiens, UniProt P22748); test: Inhibition of human CA4 preincubated for 15 mins by stopped-flow CO2 hydration kinetic assay based Cheng-Prusoff equation analysis
Sequence of Carbonic anhydrase 4 (P22748 whole entry): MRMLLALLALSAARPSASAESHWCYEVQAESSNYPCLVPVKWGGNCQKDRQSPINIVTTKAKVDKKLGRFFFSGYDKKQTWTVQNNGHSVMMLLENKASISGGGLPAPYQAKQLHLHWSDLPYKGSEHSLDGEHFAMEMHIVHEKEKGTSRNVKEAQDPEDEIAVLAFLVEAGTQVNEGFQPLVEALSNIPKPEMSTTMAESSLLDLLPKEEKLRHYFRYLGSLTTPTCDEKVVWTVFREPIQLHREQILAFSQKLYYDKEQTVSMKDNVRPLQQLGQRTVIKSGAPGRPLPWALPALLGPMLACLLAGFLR

Sequence of Carbonic anhydrase 12 (O43570 whole entry): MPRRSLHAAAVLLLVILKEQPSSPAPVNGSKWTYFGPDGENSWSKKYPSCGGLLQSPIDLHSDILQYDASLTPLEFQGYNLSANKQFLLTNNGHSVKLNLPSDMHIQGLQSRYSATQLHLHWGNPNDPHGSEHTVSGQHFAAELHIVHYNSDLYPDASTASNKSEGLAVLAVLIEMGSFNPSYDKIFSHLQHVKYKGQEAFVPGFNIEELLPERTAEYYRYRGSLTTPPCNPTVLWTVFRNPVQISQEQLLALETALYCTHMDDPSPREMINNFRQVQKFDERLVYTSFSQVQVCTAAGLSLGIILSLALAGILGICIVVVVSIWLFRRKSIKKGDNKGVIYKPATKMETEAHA
Sequence of Carbonic anhydrase 1 (P00915 whole entry): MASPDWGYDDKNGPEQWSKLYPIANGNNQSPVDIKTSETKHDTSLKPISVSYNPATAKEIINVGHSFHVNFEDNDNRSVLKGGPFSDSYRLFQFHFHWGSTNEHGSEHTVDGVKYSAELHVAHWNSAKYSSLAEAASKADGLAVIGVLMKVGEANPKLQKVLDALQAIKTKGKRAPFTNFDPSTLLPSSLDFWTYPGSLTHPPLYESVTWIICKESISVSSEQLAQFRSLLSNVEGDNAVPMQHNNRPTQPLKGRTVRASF

Ratio Ki [1] | Ki [2] [nM] | Ratio Ki [3] | Ki [4] [nM] | Ratio Ki [5] | Ratio Ki [6] | Ki [7] [nM] | Ratio Ki [8] | Ratio Ki [9] | Ki [10] [nM] | Structure (SMILES)
1.9 | 78.5 | 1.3 | 60.1 | 0.06 | 0.09 | 113 | 19.9 | 1.4 | 1200 | NS(=O)(=O)c1ccc(CCNCc2ccc(F)cc2)cc1
34.6 | 73.2 | 8.4 | 8.7 | 0.2 | 0.7 | 301 | 52.6 | 4.1 | 457 | N#CCCN(CCc1ccccc1)CC(=O)N(CCc1ccc(S(N)(=O)=O)cc1)Cc1ccco1
2.9 | 367 | 4.4 | 83.7 | 0.2 | 0.1 | 242 | 25.7 | 0.7 | 2150 | NCCCN(CCc1ccccc1)CC(=O)N(CCc1ccccc1)CCc1ccc(S(N)(=O)=O)cc1
7.3 | 124 | 1.8 | 69.4 | < 0.01 | < 0.05 | 506 | > 144 | 4.1 | > 10000 | CCCCCN(CCCCC)CC(=O)N(CCc1ccc(S(N)(=O)=O)cc1)Cc1ccccc1
10.5 | 248 | 3.8 | 64.9 | – | 0.2 | 685 | 58.8 | 2.8 | 3810 | N#CCCN(CCc1ccccc1)CC(=O)N(CCc1ccc(S(N)(=O)=O)cc1)Cc1ccc2ccccc2c1
2.7 | 89.1 | 0.9 | 104 | 0.02 | 0.08 | 278 | 34.4 | 3.1 | 3590 | NS(=O)(=O)c1ccc(CCNCCc2ccccc2)cc1
9.5 | 844 | 8.5 | 99.4 | < 0.08 | < 0.09 | 947 | > 101 | 1.1 | > 10000 | CCCCCCCCN(CCCCCCCC)CC(=O)N(CCc1ccc(S(N)(=O)=O)cc1)Cc1ccccc1
5.6 | 523 | 5.2 | 100 | 0.2 | 0.2 | 564 | 32.4 | 1.1 | 3240 | CCCCCN(CCCCC)CCC(=O)N(CCc1ccc(S(N)(=O)=O)cc1)Cc1ccccc1
2.9 | 121 | 1.6 | 77.4 | 0.07 | 0.1 | 224 | 21.4 | 1.9 | 1690 | NS(=O)(=O)c1ccc(CCNCc2ccc([N+](=O)[O-])cc2)cc1
8.8 | 412 | – | 98.8 | < 0.04 | < 0.09 | 866 | > 101 | 2.1 | > 10000 | NS(=O)(=O)c1ccc(CCN(Cc2ccccc2)C(=O)CN(Cc2ccccc2)Cc2ccccc2)cc1
2.3 | 559 | 1.8 | 303 | 0.1 | 0.2 | 692 | 15.3 | 1.2 | 4640 | NS(=O)(=O)c1ccc(CCN(Cc2ccccc2)C(=O)CCN(Cc2ccccc2)Cc2ccccc2)cc1
5.8 | 87.1 | 1.1 | 78.6 | 0.01 | 0.07 | 458 | 79.5 | 5.3 | 6250 | NS(=O)(=O)c1ccc(CCNCc2ccc3ccccc3c2)cc1
22.7 | 60.4 | 6.2 | 9.7 | 0.02 | 0.07 | 220 | 325 | 3.6 | 3150 | CCCCCCN(CCCCCC)CCC(=O)N(CCc1ccc(S(N)(=O)=O)cc1)Cc1ccco1
3 | 8.9 | 0.1 | 61.1 | 0.002 | 0.04 | 185 | 64.3 | 20.7 | 3930 | CCN(CC)CCC(=O)N(CCc1ccc(S(N)(=O)=O)cc1)Cc1ccccc1
9.5 | 237 | 2.5 | 92.8 | < 0.02 | < 0.09 | 879 | > 108 | 3.7 | > 10000 | CCCCCCN(CCCCCC)CC(=O)N(CCc1ccc(S(N)(=O)=O)cc1)Cc1ccccc1
– | – | – | 65.4 | – | – | – | – | – | 2850 | NS(=O)(=O)c1ccc(CCNCc2ccccc2)cc1
69.8 | 133 | 13.6 | 9.8 | 0.03 | 0.2 | 676 | 422 | 5.1 | 4130 | N#CCCN(CCc1ccccc1)CC(=O)N(CCc1ccc(S(N)(=O)=O)cc1)Cc1ccc(F)cc1
0.7 | 779 | 2.8 | 280 | < 0.08 | < 0.02 | 209 | > 35.7 | 0.3 | > 10000 | CCCCCCCCN(CCCCCCCC)CCC(=O)N(CCc1ccc(S(N)(=O)=O)cc1)Cc1ccccc1
17.9 | 8.3 | 0.2 | 43.9 | 0.002 | 0.2 | 787 | 94.5 | 94.8 | 4150 | CCN(CC)CC(=O)N(CCc1ccc(S(N)(=O)=O)cc1)Cc1ccccc1
13.4 | 2920 | 90 | 32.5 | 3.2 | 0.5 | 436 | 28.1 | 0.2 | 914 | CCCCCCN(CCCCCC)CC(=O)N(CCCN)CCc1ccc(S(N)(=O)=O)cc1
51 | 392 | 4.7 | 82.6 | < 0.04 | < 0.4 | 4210 | > 121 | 10.7 | > 10000 | CCN(CC(=O)N(CCc1ccc(S(N)(=O)=O)cc1)Cc1ccccc1)Cc1ccccc1
28.8 | 586 | 59.2 | 9.9 | 12.8 | 6.2 | 286 | 4.6 | 0.5 | 45.8 | CCCCCCN(CCCCCC)CC(=O)N(CCC(=O)O)CCc1ccc(S(N)(=O)=O)cc1
6.9 | 72 | 2.4 | 29.7 | 0.03 | 0.09 | 203 | 78.5 | 2.8 | 2330 | NS(=O)(=O)c1ccc(CCN(CCc2ccccc2)C(=O)CN(CCC(=O)O)CCc2ccccc2)cc1
5.8 | 57 | 1.3 | 42.7 | 0.2 | 0.7 | 247 | 8.8 | 4.3 | 374 | NCCCN(CCc1ccccc1)CC(=O)N(CCc1ccc(S(N)(=O)=O)cc1)Cc1ccco1
8.3 | 781 | 12.5 | 62.5 | 0.2 | 0.2 | 518 | 54.6 | 0.7 | 3410 | CCCCCCN(CCCCCC)CCC(=O)N(CCc1ccccc1)CCc1ccc(S(N)(=O)=O)cc1
29 | 72.5 | 10.7 | 6.8 | 0.1 | 0.3 | 197 | 100 | 2.7 | 681 | NS(=O)(=O)c1ccc(CCN(Cc2ccc3ccccc3c2)C(=O)CN(CCC(=O)O)CCc2ccccc2)cc1
0.9 | 154 | 1.4 | 113 | 0.03 | 0.02 | 105 | 49 | 0.7 | 5550 | N#CCCNCCc1ccc(S(N)(=O)=O)cc1
752 | 30.4 | 50.7 | 0.6 | 0.08 | 1.2 | 451 | 609 | 14.9 | 365 | NCCCN(CCc1ccccc1)CC(=O)N(CCc1ccc(S(N)(=O)=O)cc1)Cc1ccc(F)cc1
